Article PMC6810844 (Cellular and molecular life sciences : CMLS, 2019)

Key:
BoSGBPMLG-B = molecular target: T1, BoSGBPMLG-B (Bacteroides ovatus, UniProt A0ABU3IRL2); experiment: isothermal titration calorimetry; assay type: binding; conditions: 50 mM sodium phosphate pH 7.0, 25 °C; n fixed at 1
T1 sequence (A0ABU3IRL2 22-420): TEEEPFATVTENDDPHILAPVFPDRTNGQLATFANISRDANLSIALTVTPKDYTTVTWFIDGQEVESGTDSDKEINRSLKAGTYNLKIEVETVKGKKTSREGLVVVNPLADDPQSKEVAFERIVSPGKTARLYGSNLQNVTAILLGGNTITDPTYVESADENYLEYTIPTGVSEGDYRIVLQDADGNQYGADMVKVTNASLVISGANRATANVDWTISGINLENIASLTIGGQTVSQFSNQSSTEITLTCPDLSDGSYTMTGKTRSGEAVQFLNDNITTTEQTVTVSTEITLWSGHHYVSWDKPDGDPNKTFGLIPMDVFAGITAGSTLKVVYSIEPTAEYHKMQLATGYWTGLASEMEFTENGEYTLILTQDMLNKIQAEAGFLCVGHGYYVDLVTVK
Procedure, shortened: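 His6-tagged protein was produced in E. coli BL21(DE3) and purified by nickel affinity. Titrations ran at 25 °C in 50 mM sodium phosphate pH 7.0, except bMLG, which used 10 mM HEPES pH 7.0. 20–100 µM protein in the cell received one 2 µL injection, then 24 × 10 µL of 2.5–4.0 mg/mL polysaccharide or 1–2 mM oligosaccharide, with stirring at 280 rpm. MLG Ka was converted from g/L assuming a hexasaccharide motif.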

BoSGBPMLG-A = molecular target: T2, BoSGBPMLG-A (Bacteroides ovatus, UniProt A0AAN3A7L1); experiment: isothermal titration calorimetry; assay type: binding; conditions: 50 mM sodium phosphate pH 7.0, 25 °C
T2 sequence (A0AAN3A7L1 23-558): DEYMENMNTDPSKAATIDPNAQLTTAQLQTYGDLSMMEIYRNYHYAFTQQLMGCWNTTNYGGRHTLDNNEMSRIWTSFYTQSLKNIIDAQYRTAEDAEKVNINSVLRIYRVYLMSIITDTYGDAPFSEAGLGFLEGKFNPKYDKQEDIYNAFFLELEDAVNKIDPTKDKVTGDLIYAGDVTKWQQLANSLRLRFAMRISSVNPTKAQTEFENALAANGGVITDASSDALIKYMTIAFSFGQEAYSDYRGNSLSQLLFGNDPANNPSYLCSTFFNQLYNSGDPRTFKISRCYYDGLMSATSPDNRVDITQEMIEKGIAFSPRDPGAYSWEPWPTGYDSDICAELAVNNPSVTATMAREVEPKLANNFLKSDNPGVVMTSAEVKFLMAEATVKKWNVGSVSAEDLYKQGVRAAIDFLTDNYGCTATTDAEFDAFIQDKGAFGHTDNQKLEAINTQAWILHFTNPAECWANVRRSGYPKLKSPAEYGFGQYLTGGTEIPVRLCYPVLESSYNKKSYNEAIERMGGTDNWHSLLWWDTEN
Procedure, shortened: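 Recombinant His6-tagged protein was expressed in E. coli BL21(DE3), Ni-IMAC purified, and exchanged into 50 mM sodium phosphate pH 7.0. In the cell: 20–100 µM protein at 25 °C, stirred at 280 rpm. Injections: 2 µL, then 24 × 10 µL of 2.5–4.0 mg/mL polysaccharide or 1–2 mM oligosaccharide. Heat recorded. Molar polysaccharide Ka assumed a hexasaccharide motif for MLG and a Glc8-backbone motif for XyG.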

Structure (SMILES) | Ka (M^-1) / BoSGBPMLG-B (BoSGBPMLG-B) | Ka (M^-1) / BoSGBPMLG-A (BoSGBPMLG-A; n fixed at 1) | Ka (M^-1) / BoSGBPMLG-A (BoSGBPMLG-A)
OC[C@H]1O[C@@H](O[C@H]2[C@H](O)[C@@H](O)[C@H](O[C@H]3[C@H](O)[C@@H](O)[C@H](O[C@H]4[C@H](O)[C@@H](O)[C@H](O[C@H]5[C@H](O)[C@@H](O)[C@H](O[C@H]6[C@H](O)[C@@H](O)C(O)O[C@@H]6CO)O[C@@H]5CO)O[C@@H]4CO)O[C@@H]3CO)O[C@@H]2CO)[C@H](O)[C@@H](O)[C@@H]1O (stereo partly drawn) [Cellohexaose] | (3.1 ± 0.06) × 10^3 | (3.39 ± 0.03) × 10^3 | 
OC[C@H]1O[C@@H](O[C@H]2[C@H](O)[C@@H](O)[C@H](O[C@@H]3[C@@H](O)[C@H](O[C@H]4[C@H](O)[C@@H](O)[C@H](O[C@H]5[C@H](O)[C@@H](O)[C@H](O[C@H]6[C@H](O)[C@@H](CO)OC(O)[C@@H]6O)O[C@@H]5CO)O[C@@H]4CO)O[C@H](CO)[C@H]3O)O[C@@H]2CO)[C@H](O)[C@@H](O)[C@@H]1O (stereo partly drawn) [MLG6, G4G3G4G4G3G] | (3.16 ± 0.19) × 10^3 |  | (1.44 ± 0.04) × 10^4
OC[C@H]1O[C@@H](O[C@H]2[C@H](O)[C@@H](O)[C@H](O[C@H]3[C@H](O)[C@@H](O)[C@H](O[C@@H]4[C@@H](O)[C@H](O[C@H]5[C@H](O)[C@@H](O)[C@H](O[C@H]6[C@H](O)[C@@H](O)[C@H](O[C@H]7[C@H](O)[C@@H](CO)OC(O)[C@@H]7O)O[C@@H]6CO)O[C@@H]5CO)O[C@H](CO)[C@H]4O)O[C@@H]3CO)O[C@@H]2CO)[C@H](O)[C@@H](O)[C@@H]1O (stereo partly drawn) [MLG7, G4G4G3G4G4G3G] | (4.69 ± 0.13) × 10^3 |  | (4.51 ± 0.34) × 10^4
